# Sampled rows, rich in hits. Any-hit rate of the full collection: about 4.4%.
# EBI2 antag = blocks human EBI2 receptor beta-arrestin signaling | AID 651636 | inhibition, % at 5 µM | 0.81% of 360,000 active | EBI2 beta-arrestin recruitment, luminescence, 7a,25-OHC stimulated; in the data active = inhibition above about 38%;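 note: enzyme fragment complementation signal reports receptor beta-arrestin coupling in cells; 0% = agonist plus DMSO wells and 100% = wells without agonist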
# SENP1 FRET inh = blocks the human SENP1 SUMO protease catalytic domain; inhibition, % at 10 µM; Q9P0U3; 0.21% of 360,000 active; recombinant SENP1 catalytic domain, CyPet-SUMO1-YPet FRET cleavage;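 active = inhibition at least 30% at 10 µM, raw YFP signal under a set limit, fluorescence ratio 0.5 to 1.5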;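 note: 0% = enzyme with DMSO and 100% = no enzyme wells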
# Target sequence (Q9P0U3 419-644 limits assumed): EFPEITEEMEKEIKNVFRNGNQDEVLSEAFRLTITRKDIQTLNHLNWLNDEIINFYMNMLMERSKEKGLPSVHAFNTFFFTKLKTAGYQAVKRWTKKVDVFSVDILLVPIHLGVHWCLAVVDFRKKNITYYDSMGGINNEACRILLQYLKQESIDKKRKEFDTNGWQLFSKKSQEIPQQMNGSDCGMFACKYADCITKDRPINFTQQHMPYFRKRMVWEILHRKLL
#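 Test system: recombinant human SENP1 catalytic domain, His6-tagged / Medium: pH 8 Tris buffer with EDTA, NaCl, BME, BSA, NP40, catalase / Also added: SUMO1 FRET substrate flanked by Cypet and Ypet, 25 nM / Times: 50 min reaction at room temperature / Signal: FRET, CFP and YFP emission / Control set: no-enzyme low control and enzyme-plus-DMSO high control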
# NR3A LBD binder = NR3A (human) ligand-binding domain modulation; Tm shift relative to glycine control, % at 25 µM; NR3A LBD differential scanning fluorimetry, Tm shift; 0% = protein alone, 100% = glycine-bound protein; 2.5% of 340,000 active; AID 1259313;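 active = melting temperature shift of at least 10% of the positive control shift, at one fixed dose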
# MPTP inh = inhibitors of mitochondrial permeability transition pore; isolated mouse mitochondria, Ca2+ swelling absorbance, 30 min; 1.4% of 360,000 active; inhibition, % at 10 µM;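 active = inhibition of 50% or more, scaled per plate between neutral and stimulator controls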;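 note: 0% = DMSO wells given calcium and 100% = 1 mM EGTA wells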
# EBI2 conf = confirmation of human EBI2 receptor antagonists. shares compounds with EBI2 antag. EBI2 beta-arrestin luminescence, 7a,25-OHC antagonism. inhibition, % at 5 µM. 29% of 2,400 active. AID 651997;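 active = inhibition of at least 50%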
# EBI2 agonist = EBI2 agonism counter-screen; shares compounds with EBI2 antag; EBI2-expressing cells, agonist mode, luminescence, 60 min; 0% vehicle, 100% 7α,25-dihydroxycholesterol control; activation, % at 5 µM; 2,400 tested, under 10 active; AID 652000;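 active = activation of at least 50%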
# bGal cs = beta-galactosidase inhibition counter-screen | shares compounds with EBI2 antag | purified beta-galactosidase, luminescent Galacton Star, 15 min | inhibition, % at 5 µM | 1% of 2,400 active;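 active = replicate-average signal at least 3 plate SD below neutral wells, shown as high inhibition, flagging enzyme-inhibiting false positives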;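 note: 0% = DMSO wells with enzyme and 100% = wells lacking enzyme; higher means stronger loss of beta-gal luminescence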
# Starred values were filed as active, the others as inactive; . = no result given.
SMILES,EBI2 antag,SENP1 FRET inh,NR3A LBD binder,MPTP inh,EBI2 conf,EBI2 agonist,bGal cs
O=C(COc1ccccc1)N1CCN(C/C=C/c2ccccc2)CC1,72*,-3,1,0,60*,0,-16
COc1ccccc1CN1CCN(C(=O)COc2ccc3ccccc3c2)CC1,70*,-24,-1,2,47,4,2
CCC(C)OC(=O)c1c(N)n(Cc2cccs2)c2nc3ccccc3nc12 (stereo not drawn),44*,-62,1,26,39,-2,-21
O=C(COc1ccc(S(=O)(=O)N2CCOCC2)cc1)N1CCN(Cc2ccc3c(c2)OCO3)CC1,-20,-1,5,-2,.,.,.
O=C(c1cc2cc(Br)ccc2[nH]1)N1CCC2(CC1)OCCO2,84*,-3,-3,1,67*,2,-1
CCOC(=O)C1(CCc2ccccc2)CCN(Cc2ccc3c(c2)OCCO3)CC1,10,2,0,28,.,.,.
O=c1[nH]c(=O)n(Cc2ccccc2Cl)c(O)c1C=Nc1ccc(F)cc1,29,-14,0,3,.,.,.
CCC(C)n1c(O)c(/C=N/Nc2ccccc2)c(=O)[nH]c1=S (stereo not drawn),8,-37,2,3,.,.,.
COc1ccc(N=Cc2c(O)n(CC3CCCO3)c(=O)[nH]c2=O)cc1 (stereo not drawn),55*,-2,-19,1,50,0,3
O=c1c2ccccc2nc(-c2ccccc2Cl)n1-c1ccc(O)cc1,-7,1,-4,-2,.,.,.
COCCCn1c(N)c(C(=O)OC(C)COC)c2nc3ccccc3nc21 (stereo not drawn),-2,-125,0,-2,.,.,.
Cc1ccc(NC2=NCCCS2)cc1Cl,-12,3,1,0,.,.,.
COc1ccccc1-n1c(-c2ccccc2F)nc2ccccc2c1=O,-17,1,-4,0,.,.,.
Cc1ccc(OCC(=O)N2CCN(Cc3ccc4c(c3)OCO4)CC2)cc1C,71*,2,-2,-1,57*,0,-13
O=C(COc1ccc(Br)cc1)N1CCN(Cc2ccncc2)CC1,68*,1,0,1,54*,-2,-12
O=C(c1cc(Br)ccc1Cl)N1CCC2(CC1)OCCO2,-6,-1,0,-2,.,.,.
O=C(COc1ccc(Br)cc1)N1CCN(Cc2ccc3c(c2)OCO3)CC1,92*,1,0,-1,70*,0,-9
Nc1c(C(=O)NCCN2CCOCC2)c2nc3ccccc3nc2n1Cc1ccccc1,74*,-30,-5,0,34,1,6
COc1ccc(OCC(=O)N2CCN(Cc3c[nH]c4ccccc34)CC2)cc1,47*,-2,-3,-4,29,2,2
N=C1c2ccccc2CN1c1cccc([N+](=O)[O-])c1,2,1,0,-1,.,.,.
O=c1cccc2n1CC1CC2CN(CC(O)CN2CC3CC(C2)c2cccc(=O)n2C3)C1 (stereo not drawn),1,-1,0,-1,.,.,.
c1cncc(CNC2CCCC2)c1,4,2,-4,0,.,.,.
O=C(COc1ccc(Cl)cc1)N1CCN(C/C=C/c2ccccc2)CC1,96*,0,1,1,86*,1,-13
O=C(COc1ccc2ccccc2c1)N1CCN(CC2CC3C=CC2C3)CC1 (stereo not drawn),85*,1,4,-2,63*,-1,-4
O=C(COc1ccccc1)N1CCN(CC(O)COc2ccccc2)CC1 (stereo not drawn),23,0,1,0,.,.,.
